ChEMBL document CHEMBL1122658, “Amnesia-reversal activity of a series of N-[(disubstituted-amino)alkyl] -2-oxo-1-pyrrolidineacetamides, including pramiracetam” (1984)

What was measured:
Format in all cases: functional
Details in all cases: route intraperitoneal
[1] = tested on: Mus musculus; assay: Ability to reverse electroconvulsive shock (ECS) induced amnesia in mice, after administering intraperitoneally, at a dose of 80 mg/kg
In short: (§1)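 Male CF-1 mice (20-25 g), five groups of 20, trained in one trial on step-through inhibitory avoidance (darkened chamber). ECS given 2 h after training. Test drug or vehicle placebo injected ip 2 h after ECS, 1 h before retention test. Entry into box within 60 s scored as amnesia. % reversal = (drug − base-line ECS+placebo)/(ceiling no-ECS+placebo − base-line) ×100.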

[2] = tested on: Mus musculus; assay: Ability to reverse electroconvulsive shock induced amnesia in mice, after administering intraperitoneally at a dose of 20 mg/kg; in short: as §1
[3] = tested on: Mus musculus; assay: Ability to reverse electroconvulsive shock (ECS) induced amnesia in mice, after administering intraperitoneally, at a dose of 5 mg/kg; in short: as §1
[4] = tested on: Mus musculus; assay: Ability to reverse electroconvulsive shock (ECS) induced amnesia in mice, after administering intraperitoneally, at a dose of 80.0 mg/kg; in short: as §1
[5] = tested on: Mus musculus; assay: Ability to reverse electroconvulsive shock induced amnesia in mice, after administering intraperitoneally at a dose of 20.0 mg/kg; in short: as §1
[6] = tested on: Mus musculus; assay: Ability to reverse electroconvulsive shock induced amnesia in mice, after administering intraperitoneally at a dose of 5 mg/kg; in short: as §1
[7] = tested on: Mus musculus; assay: Ability to reverse electroconvulsive shock (ECS) induced amnesia in mice, after administering intraperitoneally, at a dose of 0.63 mg/kg; in short: as §1
[8] = tested on: Mus musculus; assay: Ability to reverse electroconvulsive shock induced amnesia in mice, after administering intraperitoneally at a dose of 1.25 mg/kg; in short: as §1
[9] = tested on: Mus musculus; assay: Ability to reverse electroconvulsive shock induced amnesia in mice, after administering intraperitoneally at a dose of 2.5 mg/kg; in short: as §1
[10] = tested on: Mus musculus; assay: Ability to reverse electroconvulsive shock (ECS) induced amnesia in mice, after administering intraperitoneally, at a dose of 160 mg/kg; in short: as §1
[11] = tested on: Mus musculus; assay: Ability to reverse electroconvulsive shock (ECS) induced amnesia in mice, after administering intraperitoneally, at a dose of 0.31 mg/kg; in short: as §1

SMILES	Amnesia reversal [1] [%]	Amnesia reversal [2] [%]	Amnesia reversal [3] [%]	Amnesia reversal [4] [%]	Amnesia reversal [5] [%]	Amnesia reversal [6] [%]	Amnesia reversal [7] [%]	Amnesia reversal [8] [%]	Amnesia reversal [9] [%]	Amnesia reversal [10] [%]	Amnesia reversal [11] [%]
CC1CCC(=O)N1CC(=O)NCCCN1C(C)CCCC1C (stereo not given)	10	30	0								
CN(C)CCCNC(=O)CN1CCCC1=O				46	46	31					
CC(C)N(CCCNC(=O)CN1CC(c2ccccc2)CC1=O)C(C)C (stereo not given)				27	55	82	9	0	45		
CC(CNC(=O)CN1CCCC1=O)N1CCCCC1 (stereo not given)	0	0	0								
CC1CCCC(C)N1CCCNC(=O)CN1CCCC1=O (stereo not given)				100	55	50		25	33	60	
C=C(C)[C@@H]1[C@H]2OC(=O)[C@@H]1[C@]1(O)C[C@H]3OC34C(=O)O[C@H]2[C@@]41C.CC(C)(O)[C@@H]1[C@H]2OC(=O)[C@@H]1[C@]1(O)C[C@H]3OC34C(=O)O[C@H]2[C@@]41C (stereo not given in full) [PICROTOXIN]						5	5	5	5		5
CC(C)N(C)CCNC(=O)CN1CCCC1=O	0	0	21								
CC1CCCC(C)N1CCNC(=O)CN1CC(c2ccccc2)CC1=O (stereo not given)	33	44	67				0	10	40		
CC(C)N(CCCCNC(=O)CN1CCCC1=O)C(C)C				15	31	31	0	8	8		
NC(=O)CN1CCC(c2ccccc2)C1=O (stereo not given)				33	17	8					
CN(C)CCCN1c2ccccc2Sc2ccc(Cl)cc21 [CHLORPROMAZINE]						0	20	10	0		15
C1CCc2nnnn2CC1.O=C(O)c1cccnc1	9	0				0					
CC1CC(C)N(CCCNC(=O)CN2CCCC2=O)C(C)(C)C1 (stereo not given)	45	18	9								
CCN(CC)CCNC(=O)CN1CCCC1=O	31	46	15								
C[C@@H]1CCC[C@H](C)N1CCNC(=O)CN1CCCC1=O				10	70	70	10	20	50		
CC1CCCC(C)N1CCNC(=O)CN1CCCCC1=O (stereo not given)				60	10	20					
CC1CCCC(C)N1CCCNC(=O)CN1C(=O)CCC1(C)C (stereo not given)		58	25	50						33	
C[C@H](N)Cc1ccccc1 [DEXTROAMPHETAMINE]							15	40			10
CCC1CCC(=O)N1CC(=O)NCCN1C(C)CCCC1C (stereo not given)	27	40	27								

SMILES	Amnesia reversal [1] [%]	Amnesia reversal [2] [%]	Amnesia reversal [3] [%]	Amnesia reversal [4] [%]	Amnesia reversal [5] [%]	Amnesia reversal [6] [%]	Amnesia reversal [7] [%]	Amnesia reversal [8] [%]	Amnesia reversal [9] [%]	Amnesia reversal [10] [%]	Amnesia reversal [11] [%]
CC1CCCC(C)N1CCNC(=O)CCN1CCCC1=O (stereo not given)				17	42	33					
C[C@H]1CCC[C@H](C)N1CCNC(=O)CN1CCCC1=O			48	17	25			45	82		
CN(C)CCNC(=O)CN1CCCC1=O.Cl			50								
CCC1CCCC(CC)N1CCCNC(=O)CN1CCCC1=O (stereo not given)			42	17	42			0	0		
CCN(CC)CCNC(=O)CN1CC(c2ccccc2)CC1=O (stereo not given)				8	0	42	0	0	27		
CC(C)N(CCCNC(=O)CN1CCCC1=O)C(C)C				30	20	30	0	9	0		
CC1CCC(=O)N1CC(=O)NCCN(C(C)C)C(C)C (stereo not given)	56	0	0								
CC1CCC(=O)N1CC(=O)NCCN1C(C)CCCC1C (stereo not given)	0	36	55				33	58	67		
O=C(CN1CCCC1=O)NCCN1CCCCC1				0	0	45	18	64	45		
CC(CNC(=O)CN1C(=O)CCC1C)N1CCCCC1 (stereo not given)	45	36	18								
CC1CCCC(C)N1CCCNC(=O)CN1CC(c2ccccc2)CC1=O (stereo not given)	50	0	0								
CN1CCC[C@H]1c1cccnc1 [NICOTINE]						0	5	0	5		20
COC(=O)[C@H]1[C@@H](OC(=O)c2ccccc2)C[C@@H]2CC[C@H]1N2C [COCAINE]						10	10	10	15		15
CC1CCC(=O)N1CC(=O)NCCCN(C(C)C)C(C)C (stereo not given)	30	0	40							20	
CC(C(=O)NCCN1C(C)CCCC1C)N1CCCC1=O (stereo not given)	61	42	17								
NC(=O)CN1CC(c2ccccc2)CC1=O (stereo not given)				0	0	15	0	0	0		
CC1CCCC(C)N1CCNC(=O)CN1C(=O)CCC1(C)C (stereo not given)	44	22								80	
CC(C)N(CCNC(=O)CN1CCCC1=O)C(C)C [PRAMIRACETAM]				18	82	96	0	30	60		
CC(C(=O)NCCCN1C(C)CCCC1C)N1CCCC1=O (stereo not given)	23				50	8				30	
